Calls of active or inactive are those of the source. The rule behind the calls is not given here.
Experiments:
[1] = Inhibition of XIAP BIR2 (124 to 240 residues) C202A/C213G mutant (unknown origin) incubated for 60 mins by biotinylated SMAC peptide Alpha-screen assay; parameters: species or system Homo sapiens
[2] = target: E3 ubiquitin-protein ligase XIAP (Homo sapiens, UniProt P98170); experiment: Inhibition of XIAP BIR3 (241 to 356 residues) (unknown origin) incubated for 60 mins by fluoresceinated modified SMAC peptide based fluorescence polarization assay
E3 ubiquitin-protein ligase XIAP, sequence (P98170 whole entry, looked up, the tested form may be a part): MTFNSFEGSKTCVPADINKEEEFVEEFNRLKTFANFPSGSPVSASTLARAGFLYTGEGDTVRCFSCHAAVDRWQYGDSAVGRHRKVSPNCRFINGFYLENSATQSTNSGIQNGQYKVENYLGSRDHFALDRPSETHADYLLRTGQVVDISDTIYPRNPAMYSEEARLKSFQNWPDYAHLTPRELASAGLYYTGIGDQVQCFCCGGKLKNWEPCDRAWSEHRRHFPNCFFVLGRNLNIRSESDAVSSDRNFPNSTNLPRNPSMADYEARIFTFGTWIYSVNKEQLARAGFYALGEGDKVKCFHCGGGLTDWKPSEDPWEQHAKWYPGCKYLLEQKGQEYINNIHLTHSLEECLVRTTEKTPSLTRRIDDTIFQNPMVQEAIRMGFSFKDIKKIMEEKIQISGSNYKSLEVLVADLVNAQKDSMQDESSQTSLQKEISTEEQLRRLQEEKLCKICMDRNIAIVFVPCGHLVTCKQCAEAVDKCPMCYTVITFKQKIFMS

Mus musculus [3] = experiment: Toxicity in human MDA-MB-231 cells xenografted athymic (nu+/nu+) Balb/C mouse assessed as weight loss at 5 to 50 mg/kg, ip dosed every 3 days for total of 5 administrations; format: organism-based; parameters: dose 5-50 mg/kg, route intraperitoneal; conditions: in vivo, 72 h
How it was run: (§1)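 Nude mice carrying subcutaneous MDA-MB-231 tumors staged to 100−150 mm3 were dosed intraperitoneally q3d × 5. Morbidity and body weight loss were monitored throughout the dosing regimen.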

[4] = Antitumor activity against human A875 cells xenografted in athymic (nu+/nu+) Balb/C mouse assessed as tumor growth inhibition at 50 mg/kg, ip dosed every 3 days for total of 5 administrations; format: functional; conditions: 72 h, route intraperitoneal, read-out: TGI
How it was run: (§2)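 Tumor fragments or cells were implanted subcutaneously in athymic nude mice. Once tumors were staged to 100−150 mm3, mice were dosed intraperitoneally every 3 days for 5 doses (q3d × 5).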

A875 = experiment: Antitumor activity against human A875 cells xenografted in athymic (nu+/nu+) Balb/C mouse assessed as tumor growth inhibition at 50 mg/kg, ip dosed every 3 days for total of 5 administrations and measured on day 12 after last dose; format: functional, organism-based; parameters: dose 50 mg/kg; how it was run: as §2
MDA-MB-231 [5] = experiment: Antiproliferative activity against human MDA-MB-231 cells assessed as inhibition of cell proliferation after 72 hrs by MTS assay; format: functional, cell-based; conditions: MDA-MB-231, 72 h
[6] = Antiproliferative activity against human A875 cells assessed as inhibition of cell proliferation after 72 hrs by MTS assay; format: functional, cell-based; conditions: A875, 72 h
A549 = experiment: Antiproliferative activity against human A549 cells assessed as inhibition of cell proliferation after 72 hrs by MTS assay; format: functional, cell-based; conditions: A549, 72 h
[7] = Half life in Balb/C mouse at 1 mg/kg, iv administered as single dose by LC-MS/MS method; format: ADME, organism-based; parameters: dose 1 mg/kg, route intravenous; conditions: in vivo
How it was run: (§3)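 Mice received one intravenous dose, and parent compound levels in blood were monitored over time. Plasma pharmacokinetic parameters were derived from these concentration–time profiles.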

[8] = Mean residence time in Balb/C mouse at 1 mg/kg, iv administered as single dose by LC-MS/MS method; format: ADME, organism-based; parameters: dose 1 mg/kg, route intravenous; conditions: in vivo; how it was run: as §3
[9] = Volume of distribution at steady state in Balb/C mouse at 1 mg/kg, iv administered as single dose by LC-MS/MS method; format: ADME, organism-based; parameters: dose 1 mg/kg, route intravenous; conditions: in vivo, read-out: Vdss; how it was run: as §3
Mus musculus [10] = experiment: AUClast in Balb/C mouse at 1 mg/kg, iv administered as single dose by LC-MS/MS method; format: ADME, organism-based, Plasma; parameters: time 0 - last, dose 1 mg/kg, route intravenous; conditions: in vivo; how it was run: as §3
MDA-MB-231 [11] = experiment: Antitumor activity against human MDA-MB-231 cells xenografted in athymic (nu+/nu+) Balb/C mouse assessed as tumor growth inhibition at 5 mg/kg, ip dosed every 3 days for total of 5 administrations; format: functional, organism-based; parameters: dose 5 mg/kg; how it was run: as §2
MDA-MB-231 [12] = experiment: Antitumor activity against human MDA-MB-231 cells xenografted in athymic (nu+/nu+) Balb/C mouse assessed as tumor growth inhibition at 20 mg/kg, ip dosed every 3 days for total of 5 administrations; format: functional, organism-based; parameters: dose 20 mg/kg; how it was run: as §2
MDA-MB-231 [13] = experiment: Antitumor activity against human MDA-MB-231 cells xenografted in athymic (nu+/nu+) Balb/C mouse assessed as tumor growth inhibition at 50 mg/kg, ip dosed every 3 days for total of 5 administrations; format: functional; conditions: MDA-MB-231, ip, 72 h, route intraperitoneal, read-out: TGI; how it was run: as §2
Mus musculus [14] = experiment: Toxicity in human MDA-MB-231 cells xenografted athymic (nu+/nu+) Balb/C mouse assessed as mouse morbidity at 5 to 50 mg/kg, ip dosed every 3 days for total of 5 administrations; format: organism-based; parameters: dose 5-50 mg/kg, route intraperitoneal; conditions: in vivo, 72 h; how it was run: as §1
BIR2 domain of XIAP = BIR2 domain of XIAP (Homo sapiens, UniProt P98170, C202A/C213G); experiment: Inhibition of XIAP BIR2-3 (124 to 356 residues) C202A/C213G mutant (unknown origin) in human THP1 cells using fluoresceinated caspase-3 substrate by caspase-3 rescue assay; format: cell-based, THP-1
BIR2 domain of XIAP, sequence (P98170 whole entry C202A/C213G, looked up, the tested form may be a part): as the sequence (P98170 whole entry, looked up, the tested form may be a part) above, with C202A, C213G counted along it

[15] = target: Baculoviral IAP repeat-containing protein 2 (Homo sapiens, UniProt Q13490); experiment: Inhibition of cIAP1 BIR2-3 (154 to 352 residues) (unknown origin) fluoresceinated dimeric SMAC peptide based fluorescence polarization assay
Baculoviral IAP repeat-containing protein 2, sequence (Q13490 whole entry, the tested form may be a part): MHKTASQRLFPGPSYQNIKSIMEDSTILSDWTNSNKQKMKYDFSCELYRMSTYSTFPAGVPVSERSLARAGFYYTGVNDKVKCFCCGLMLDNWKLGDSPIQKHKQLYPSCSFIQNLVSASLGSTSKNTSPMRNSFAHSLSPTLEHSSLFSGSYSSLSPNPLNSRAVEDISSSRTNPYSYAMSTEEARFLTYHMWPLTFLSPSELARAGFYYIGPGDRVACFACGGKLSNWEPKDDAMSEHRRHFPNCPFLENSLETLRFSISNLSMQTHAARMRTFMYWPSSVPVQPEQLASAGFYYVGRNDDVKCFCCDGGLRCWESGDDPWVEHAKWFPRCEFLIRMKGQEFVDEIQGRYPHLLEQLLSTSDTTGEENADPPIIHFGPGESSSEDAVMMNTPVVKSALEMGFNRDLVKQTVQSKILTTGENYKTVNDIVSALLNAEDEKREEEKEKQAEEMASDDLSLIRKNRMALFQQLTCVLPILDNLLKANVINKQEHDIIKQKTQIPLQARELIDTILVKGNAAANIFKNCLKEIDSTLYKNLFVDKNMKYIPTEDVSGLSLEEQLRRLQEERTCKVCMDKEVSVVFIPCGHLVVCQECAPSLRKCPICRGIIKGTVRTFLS

[16] = Half life in Balb/C mouse at 0.2 mg/kg, iv administered as single dose by LC-MS/MS method; format: ADME, organism-based; parameters: dose 0.2 mg/kg, route intravenous; conditions: in vivo; how it was run: as §3
[17] = Mean residence time in Balb/C mouse at 0.2 mg/kg, iv administered as single dose by LC-MS/MS method; format: ADME, organism-based; parameters: dose 0.2 mg/kg, route intravenous; conditions: in vivo; how it was run: as §3
[18] = Volume of distribution at steady state in Balb/C mouse at 0.2 mg/kg, iv administered as single dose by LC-MS/MS method; format: ADME, organism-based; parameters: dose 0.2 mg/kg, route intravenous; conditions: in vivo, read-out: Vdss; how it was run: as §3
Mus musculus [19] = experiment: AUClast in Balb/C mouse at 0.2 mg/kg, iv administered as single dose by LC-MS/MS method; format: ADME, organism-based, Plasma; parameters: dose 0.2 mg/kg, route intravenous, time 0 - last; conditions: in vivo; how it was run: as §3

Compound	IC50 [1] [nM]	IC50 [2] [nM]	IC50 (MDA-MB-231 [5]) [nM]	IC50 [6] [nM]	IC50 (A549) [nM]	EC50 (BIR2 domain of XIAP) [nM]	further results
CN[C@@H](C)C(=O)N[C@H]1Cc2ccc(cc2)OCc2cn(nn2)CCCOc2ccc(cc2)C[C@@H](C(=O)O)NC(=O)[C@H](Cc2ccccc2)NC(=O)[C@@H]2CCCN2C1=O	4870	366	–	–	–	–	–
CN[C@@H](C)C(=O)N[C@H](C(=O)N1C[C@@H]2C[C@H]1C(=O)N[C@@H](Cc1ccc3ccccc3c1)C(=O)N[C@H](C(=O)O)Cc1ccc(cc1)OCc1cn(nn1)[C@H]1C[C@@H](C(=O)N[C@@H](Cc3ccc4ccccc4c3)C(=O)N[C@H](C(=O)O)Cc3ccc(cc3)OCc3cn2nn3)N(C(=O)[C@@H](NC(=O)[C@H](C)NC)C(C)(C)C)C1)C(C)(C)C	97	–	26	77	> 25000	–	Activity (Mus musculus [3]): Non-toxic; inhibition in vivo at 50 mg/kg [4]: 148%; TGI (A875): Active; half-life [7]: 51 min; MRT [8]: 47.4 min; Vd [9]: 0.34 L/kg; AUClast (Mus musculus [10]): 1550 ng·h/mL; TGI (MDA-MB-231 [11]): inactive; TGI (MDA-MB-231 [12]): inactive; inhibition in vivo at 50 mg/kg (MDA-MB-231 [13]): 78%; Activity (Mus musculus [14]): Non-toxic
CN[C@@H](C)C(=O)N[C@H](C(=O)N1C[C@@H]2C[C@H]1C(=O)N[C@@H](Cc1ccc3ccccc3c1)C(=O)N[C@H](C(=O)O)Cc1cn(nn1)[C@H]1C[C@@H](C(=O)N[C@@H](Cc3ccc4ccccc4c3)C(=O)N[C@H](C(=O)O)Cc3cn2nn3)N(C(=O)[C@@H](NC(=O)[C@H](C)NC)C(C)C)C1)C(C)C	300	65	2010	6140	> 25000	49	IC50 [15]: 3 nM; half-life [7]: 9.6 min; MRT [8]: 15 min; Vd [9]: 0.18 L/kg; AUClast (Mus musculus [10]): 1070 ng·h/mL
CN[C@@H](C)C(=O)N[C@H]1CCCCNC(=O)CCc2cn(nn2)CCOc2ccc(cc2)C[C@@H](C(=O)O)NC(=O)[C@H](Cc2ccccc2)NC(=O)[C@@H]2CCCN2C1=O	> 18800	1490	–	–	–	–	–
CN[C@@H](C)C(=O)N[C@H](C(=O)N1C[C@@H]2C[C@H]1C(=O)N[C@@H](Cc1ccc3ccccc3c1)C(=O)N[C@H](C(=O)O)Cc1ccc(cc1)OCc1cn(nn1)[C@H]1C[C@@H](C(=O)N[C@@H](Cc3ccc4ccccc4c3)C(=O)N[C@H](C(=O)O)Cc3ccc(cc3)OCc3cn2nn3)N(C(=O)[C@@H](NC(=O)[C@H](C)NC)C2CCCCC2)C1)C1CCCCC1	740	–	14	84	> 25000	–	half-life [16]: 114 min; MRT [17]: 150 min; Vd [18]: 0.7 L/kg; AUClast (Mus musculus [19]): 457 ng·h/mL
CN[C@@H](C)C(=O)N[C@H](C(=O)N1C[C@@H]2C[C@H]1C(=O)N[C@@H](Cc1ccccc1)C(=O)N[C@H](C(=O)O)Cc1ccc(cc1)OCc1cn2nn1)C(C)C	139	160	12500	> 10000	> 25000	1400	–
CN[C@@H](C)C(=O)N[C@H](C(=O)N1C[C@@H]2C[C@H]1C(=O)N[C@@H](Cc1ccc3ccccc3c1)C(=O)N[C@H](C(=O)O)Cc1ccc(cc1)OCc1cn(nn1)[C@H]1C[C@@H](C(=O)N[C@@H](Cc3ccc4ccccc4c3)C(=O)N[C@H](C(=O)O)Cc3ccc(cc3)OCc3cn2nn3)N(C(=O)[C@@H](NC(=O)[C@H](C)NC)C(C)C)C1)C(C)C	333	40	82	218	> 25000	59	–
CN[C@@H](C)C(=O)N[C@H]1CCCCNC(=O)CCc2cn(nn2)CCCC[C@@H](C(=O)O)NC(=O)[C@H](Cc2ccccc2)NC(=O)[C@@H]2CCCN2C1=O	> 18800	1360	–	–	–	–	–
CN[C@@H](C)C(=O)N[C@H]1Cc2ccc(cc2)OCc2cn(nn2)CCOc2ccc(cc2)C[C@H](C(=O)O)NC(=O)[C@H](Cc2ccccc2)NC(=O)[C@@H]2CCCN2C1=O	7990	2880	–	–	–	–	–
CN[C@@H](C)C(=O)N[C@H](C(=O)N1C[C@@H]2C[C@H]1C(=O)N[C@@H](Cc1ccccc1)C(=O)N[C@@H](C(=O)O)Cc1ccc(cc1)NC(=O)CCc1cn2nn1)C(C)C	> 18800	232	–	–	–	–	–
